Screening data deposited in PubChem by Johns Hopkins Ion Channel Center.
KCNQ1 pot: potentiates or activates the human KCNQ1 potassium channel; B-score at 10 µM; CHO-K1 KCNQ1, thallium flux FluxOR fluorescence; active compounds read high; 0.35% of 310,000 active; P51787; AID 2648;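 active means fluorescence ratio B-score, a plate-corrected score, at least three library SD, with initial intensity B-score within 5 SD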
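Test system: CHO-K1 cells stably expressing KCNQ1 / Medium: assay buffer / Also added: depolarizing K+/Tl+ stimulus, K2SO4 and Tl2SO4 each 12.5 mM in 5x stock / Incubation: 90 min dye loading and 20 min compound exposure, both at room temperature / Signal: thallium influx via FluxOR fluorescence, kinetic imaging / Evaluation: B score of baseline-normalized fluorescence ratio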
KCNK3 block: human KCNK3 channel inhibition, primary screen | B-score at 10 µM | CHO-KCNK3 thallium flux, FluxOR fluorescence; active compounds read low | 0.84% of 340,000 active | O14649;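 active means B-score under library mean minus 4 SD, starting fluorescence ratio at most library mean plus 5 SD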;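 further: more negative B-score means stronger inhibition of thallium flux through KCNK3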
KCNK9 inh: blocks the human KCNK9 two-pore domain potassium channel; AID 488922; 1.2% of 310,000 active; HEK293 KCNK9, FluxOR thallium flux fluorescence; active compounds read low; Q9NPC2; B-score at 10 µM;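 active means ratio B-score over 3 SD below the library mean, with starting fluorescence within 5 SD of its mean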;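 further: negative B-score means less thallium flux so channel inhibition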
hERG rescue: shields human hERG channel from block by proarrhythmic agents; activation (rescue from dofetilide block), less the hit threshold, % at 10 µM; AID 1511; CHO-hERG, FluxOR thallium flux, dofetilide IC70 present; 0.51% of 310,000 active;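 active means activation above the mean of controls blocked by dofetilide plus 5 SD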;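 further: thallium influx through hERG after potassium depolarization seen as dye fluorescence rise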
Target sequence (Q12809 whole entry, looked up): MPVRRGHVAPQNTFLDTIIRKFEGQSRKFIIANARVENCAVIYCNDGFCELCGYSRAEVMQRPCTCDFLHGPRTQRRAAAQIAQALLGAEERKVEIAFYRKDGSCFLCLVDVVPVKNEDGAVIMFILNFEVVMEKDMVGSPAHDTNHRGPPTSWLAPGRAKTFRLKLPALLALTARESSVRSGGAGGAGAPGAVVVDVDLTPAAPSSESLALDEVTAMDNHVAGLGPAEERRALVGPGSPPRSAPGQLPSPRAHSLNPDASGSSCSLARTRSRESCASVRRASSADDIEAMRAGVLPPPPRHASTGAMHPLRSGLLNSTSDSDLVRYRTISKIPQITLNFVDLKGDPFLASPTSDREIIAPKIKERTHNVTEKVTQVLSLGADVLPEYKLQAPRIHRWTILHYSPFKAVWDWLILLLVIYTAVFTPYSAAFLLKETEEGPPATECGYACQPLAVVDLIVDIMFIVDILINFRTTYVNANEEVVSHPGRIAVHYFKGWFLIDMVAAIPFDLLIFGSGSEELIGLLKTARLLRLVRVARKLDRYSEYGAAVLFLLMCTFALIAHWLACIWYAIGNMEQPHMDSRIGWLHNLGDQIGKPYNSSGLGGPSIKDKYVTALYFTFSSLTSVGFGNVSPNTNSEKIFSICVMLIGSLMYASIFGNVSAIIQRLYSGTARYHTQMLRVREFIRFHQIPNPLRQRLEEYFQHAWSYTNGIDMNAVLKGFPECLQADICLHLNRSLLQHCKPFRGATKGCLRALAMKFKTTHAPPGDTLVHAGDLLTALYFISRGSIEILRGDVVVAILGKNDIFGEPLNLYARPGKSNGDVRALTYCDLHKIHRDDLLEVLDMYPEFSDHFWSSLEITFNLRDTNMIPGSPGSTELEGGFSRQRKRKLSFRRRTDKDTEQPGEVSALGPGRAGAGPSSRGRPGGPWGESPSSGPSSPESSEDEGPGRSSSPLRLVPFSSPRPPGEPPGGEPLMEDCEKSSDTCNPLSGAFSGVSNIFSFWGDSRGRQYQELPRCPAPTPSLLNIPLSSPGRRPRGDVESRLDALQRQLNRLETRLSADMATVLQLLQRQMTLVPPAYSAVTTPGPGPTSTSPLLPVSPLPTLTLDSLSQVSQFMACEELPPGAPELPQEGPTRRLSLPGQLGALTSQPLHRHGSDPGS
Kir21 block: inhibitors of mouse Kir2.1 inward-rectifier potassium channel; P35561; HEK293-Kir2.1, FluxOR thallium flux fluorescence; active compounds read low; B-score at 10 µM; 0.85% of 310,000 active; AID 1672;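 active means fluorescence ratio B-score at or below minus 3 SD of library scores, with starting-brightness B-score within 2 SD, cut at about -4.2 in these data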;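 further: channel flux triggered by added potassium and thallium sulfate stimulus; B-score of peak minus minimum fluorescence over baseline after thallium stimulus; more negative B-score means stronger Kir2.1 block with less thallium influx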
KCNQ1 inh: inhibitors of human KCNQ1 potassium channel | CHO-K1 KCNQ1, FluxOR thallium flux fluorescence; active compounds read high | P51787 | AID 2642 | 1.3% of 310,000 active | B-score at 10 µM;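 active means compounds whose thallium flux B-score, printed positive for inhibition, exceeds three library SD while starting fluorescence stays within three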;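 further: channel opened by potassium depolarization with thallium stimulus after 20 min compound exposure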
KCNK9 inh conf: human KCNK9 inhibitor confirmation. shares compounds with KCNK9 inh. HEK293 KCNK9 cells, FluxOR thallium flux fluorescence. inhibition, % at 10 µM. 43% of 4,900 active;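 active means thallium signal inhibited by more than 5 SD of the compound-free buffer control wells, on both duplicate plates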;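 further: 0% = assay buffer control wells without compound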
Kir21 sel: tests whether KCNK9 modulators also affect mouse Kir2.1 | shares compounds with KCNK9 inh | Kir2.1 cells, FluxOR thallium flux fluorescence | inhibition, % at 10 µM | 4% of 4,900 active | AID 492993;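 active means thallium signal drop more than 5 SD beyond the mean of the no-compound control wells, seen in both duplicate plates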;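 further: signal is fluorescence rise after thallium addition divided by baseline fluorescence; plate controls were assay buffer only for no effect and full block by chlorpromazine control for full effect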
HEK293 Tl ctr: second counter-screen for KCNK9 modulators: effect in non-induced cells; 40% of 4,900 active; AID 492997; inhibition, % at 10 µM; shares compounds with KCNK9 inh; non-induced KCNK9-HEK293, FluxOR thallium flux;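 active means thallium signal drop beyond 5 SD of the untreated control mean, on both duplicate plates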;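 further: plate controls were buffer only IC0 wells for no effect and SID17386958 at its maximal inhibitory level for full effect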
* = called active by the depositor; i = inactive; nt = no result given. An excerpt weighted towards active compounds, which were near 3.7% of everything screened.

SMILES	KCNQ1 pot	KCNK3 block	KCNK9 inh	hERG rescue	Kir21 block	KCNQ1 inh	KCNK9 inh conf	Kir21 sel	HEK293 Tl ctr
NC(=O)c1ccc(NC(=O)c2ccc(COc3ccc(F)cc3)o2)cc1	nt	i	nt	nt	nt	nt	nt	nt	nt
O=C(Cn1cnc2c(nnn2Cc2ccc(F)cc2)c1=O)Nc1ccccc1	i	i	i	-15	-0.08	i	nt	nt	nt
COC(=O)c1nn(-c2ccccc2)c(Cl)c1/C=N/OCc1ccc(Cl)cc1Cl	i	i	i	-8	1.4	i	i	i	i
COc1ccc(Cl)cc1C(=O)NNC(=O)CNC(=O)c1ccc(C)s1	nt	i	nt	nt	nt	nt	nt	nt	nt
COc1ccccc1-c1nc(C#N)c(N2CCN(c3ccccc3)CC2)o1	i	i	-12*	-8	1.9	i	44%*	i	i
Cc1ccc(C(=O)COC(=O)C2C3C=CC(C3)C2C(=O)OCC(=O)c2ccc(C)c(C)c2)cc1C (stereo unspecified)	i	i	i	-10	-0.16	i	i	i	i
CCNC(=O)CON=C1c2ccccc2-c2ccccc21	i	i	i	-8	2.3	i	nt	nt	nt
O=C(Cn1cc2c(n1)CCCC2)Nc1cc(-c2cccc(Cl)c2)no1	i	i	-15*	-5	0.01	i	60%*	i	i
CC(NC(=O)CSCc1ccccc1Br)c1ccccc1 (stereo unspecified)	i	i	i	-21	-3	i	i	i	i
COc1ccc(N2CCN(C(=O)CC34CC5CC(CC(C5)C3)C4)CC2)c([N+](=O)[O-])c1	i	i	-12*	-4	-0.06	i	66%*	i	i
Cc1ccc2nc(NNC(=O)c3ccc(S(=O)(=O)N4CCc5ccccc5C4)cc3)sc2c1	i	i	i	-4	1	7*	i	i	i
Cc1ccc(Sc2c(C#N)c(-c3ccccc3)nn2C)cc1	i	i	-9.8*	-15	0.07	6*	56%*	i	40%*
O=C(Nc1nccs1)c1ccc2c(=O)n3c(nc2c1)CCCCC3	i	i	i	-9	0.11	i	nt	nt	nt
COc1ccccc1N1CCN(C2CCCN(C(=O)c3cccc(-c4ccco4)c3)C2)CC1 (stereo unspecified)	i	i	i	-15	-0.55	i	i	i	i
COc1ccc(/C=N/Nc2cc(N3CCCC3)nc(N3CCCC3)n2)cc1	i	i	i	-22	-1.8	8*	i	i	i
COc1cccc(C(=O)N(Cc2nc(-c3cccc(C)c3)no2)C(C)C)c1OC	i	i	i	-12	-0.41	i	i	i	i
O=C(NCCc1ccccc1)c1ccc2c(c1)OCCO2	i	i	i	-4	0.87	i	i	i	i
C=CCn1c(SCC2CCCCO2)nc2sc(CC)cc2c1=O (stereo unspecified)	i	i	i	-10	0.28	i	i	i	34%*
COc1ccc(-n2ncc3c2CC(C)(C)CC3NC(=O)CCn2cncn2)cc1 (stereo unspecified)	i	i	i	-8	-0.41	i	nt	nt	nt
COc1ccc(CN2CCCC(C(=O)c3ccc(SC)cc3)C2)cc1Cn1cccn1 (stereo unspecified)	i	i	i	-16	-1.8	i	i	i	i
C/C(CC(=O)Nc1ccc(Cl)c(C(F)(F)F)c1)=N\NC(N)=S	i	i	i	-15	0.58	7*	i	i	i
CCc1ccccc1NC(=O)/C(C#N)=C/c1ccc(Sc2ccccc2)o1	i	i	-14*	-7	0.59	i	53%*	i	51%*
Cc1ccc(C2CC(c3ccccc3)=NN2c2ccccc2)o1 (stereo unspecified)	i	i	-9.1*	-12	-1.6	8*	41%*	i	30%*
O=C(c1ccccc1)c1ccc(OCCOCCN2CCN(Cc3ccccc3)CC2)cc1	i	i	i	-25	-1.9	i	i	i	i
COc1ccc(Cn2c(C(C)C)nc3sc4ccccc4c(=O)c3c2=O)cc1	i	i	i	-6	0.43	i	nt	nt	nt
SMILES	KCNQ1 pot	KCNK3 block	KCNK9 inh	hERG rescue	Kir21 block	KCNQ1 inh	KCNK9 inh conf	Kir21 sel	HEK293 Tl ctr
O=C(N/N=C/c1ccccc1O)c1cccc2ccccc12	i	i	i	3	-0.04	i	nt	nt	nt
Cc1ccc(/C=C/c2nnc(-c3ccc(C)cc3)o2)cc1	i	i	i	-8	-1.2	i	nt	nt	nt
Cc1ccc(CNC(=O)COc2ccc(S(=O)(=O)N3CCCC3)cc2)cc1	i	i	i	-4	-1.2	i	nt	nt	nt
O=C(CSc1ncnc2sc3c(c12)CCCC3)N1CCC(c2noc3ccc(F)cc23)CC1	i	i	i	-22	0.55	i	i	i	i
CS(=O)(=O)c1cccc(S(=O)(=O)N2CCCCCC2)c1	i	i	i	-7	0.36	i	nt	nt	nt
CCOC(=O)Cc1csc(NC(=O)CSc2nc(=O)[nH]c3c2CCC3)n1	i	i	i	-10	1.7	i	nt	nt	nt
COc1ccc(C)cc1NC1=C(Cl)C(=O)N(C2CCCCC2)C1=O	i	i	-17*	-10	0.43	i	64%*	i	44%*
Cc1cc(OCC(=O)NCCc2c[nH]c3ccccc23)c2c(C)cc(=O)oc2c1	i	i	i	-6	-0.66	i	nt	nt	nt
Cc1ccc(NC(=O)c2oc3ccccc3c2NC(=O)C2CCCO2)cc1C (stereo unspecified)	i	i	i	-20	0.77	i	i	i	i
NS(=O)(=O)c1ccc(NCc2cc(Cl)ccc2OCc2ccccc2F)cc1	i	i	-15*	-8	-0.57	i	50%*	i	41%*
Cc1ccsc1C(=O)N1CCN(c2ccccn2)CC1	i	i	-8.1*	-6	0.41	i	i	i	i
COc1ccc(-c2nnc(NC(=O)c3ccc(S(=O)(=O)N4CCc5ccccc5C4)cc3)o2)cc1	i	i	i	-2	1.6	i	i	i	i
Cc1sc2nc(C(C)C)nc(SCC(=O)N3CCN(C(=O)c4ccco4)CC3)c2c1C	i	i	i	-2	-0.21	i	nt	nt	nt
Cc1ccc(C(=O)c2ccc(C)cc2)cc1	i	i	i	2	0.21	i	nt	nt	nt
